KCNQ1 act: potentiators or activators of KCNQ1 channel, primary screen, cell-based, thallium flux, high-throughput. Potassium voltage-gated channel subfamily KQT member 1 (Homo sapiens), P51787. CHO-K1 KCNQ1, thallium flux FluxOR fluorescence; active compounds read high. B-score at 10 µM. actives 0.35% (n = 310,000). AID 2648, 2010;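 active = fluorescence ratio B-score, a plate-corrected score, at least three library SD, with initial intensity B-score within 5 SD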
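System: CHO-K1 cells stably expressing KCNQ1 / Medium: assay buffer for compound exposure, DMSO matched across wells / Reagent: thallium- and potassium-containing depolarizing buffer / Compound: one concentration, matched DMSO / Incubation: 20 min compound pretreatment at room temperature / Measured by: kinetic FluxOR fluorescence, 10 s baseline plus 110 s post-stimulus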
Kir21 inh: inhibitors of mouse Kir2.1 inward-rectifier potassium channel; Inward rectifier potassium channel 2 (Mus musculus), P35561; HEK293-Kir2.1, FluxOR thallium flux fluorescence; active compounds read low; B-score at 10 µM; actives 0.85% (n = 310,000); AID 1672, 2009;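 active = fluorescence ratio B-score at or below minus 3 SD of library scores, with starting-brightness B-score within 2 SD, cut at about -4.2 in these data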;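 also: channel flux triggered by added potassium and thallium sulfate stimulus; B-score of peak minus minimum fluorescence over baseline after thallium stimulus; more negative B-score means stronger Kir2.1 block with less thallium influx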
KCNQ1 block: inhibitors of human KCNQ1 channel, primary screen, cell-based, thallium flux, high-throughput. Potassium voltage-gated channel subfamily KQT member 1 (Homo sapiens), P51787. CHO-K1 KCNQ1, FluxOR thallium flux fluorescence; active compounds read high. B-score at 10 µM. actives 1.3% (n = 310,000). AID 2642, 2010;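 active = compounds whose thallium flux B-score, printed positive for inhibition, exceeds three library SD while starting fluorescence stays within three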;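 also: channel opened by potassium depolarization with thallium stimulus after 20 min compound exposure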
KCNK9 inh: KCNK9 potassium channel inhibitors, primary screen, HEK293 cells, thallium flux. Potassium channel subfamily K member 9 (Homo sapiens), Q9NPC2. FluxOR thallium flux fluorescence; active compounds read low. B-score at 10 µM. actives 1.2% (n = 310,000);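 active = ratio B-score over 3 SD below the library mean, with starting fluorescence within 5 SD of its mean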;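 also: negative B-score means less thallium flux so channel inhibition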
KCNK3 inh: human KCNK3 channel inhibitors, primary screen, CHO cells, FluxOR thallium flux, B-score | Potassium channel subfamily K member 3 (Homo sapiens), O14649 | FluxOR fluorescence; active compounds read low | B-score at 10 µM | actives 0.84% (n = 340,000);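 active = B-score under library mean minus 4 SD, starting fluorescence ratio at most library mean plus 5 SD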;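 also: more negative B-score means stronger inhibition of thallium flux through KCNK3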
Target sequence (O14649 whole entry, looked up): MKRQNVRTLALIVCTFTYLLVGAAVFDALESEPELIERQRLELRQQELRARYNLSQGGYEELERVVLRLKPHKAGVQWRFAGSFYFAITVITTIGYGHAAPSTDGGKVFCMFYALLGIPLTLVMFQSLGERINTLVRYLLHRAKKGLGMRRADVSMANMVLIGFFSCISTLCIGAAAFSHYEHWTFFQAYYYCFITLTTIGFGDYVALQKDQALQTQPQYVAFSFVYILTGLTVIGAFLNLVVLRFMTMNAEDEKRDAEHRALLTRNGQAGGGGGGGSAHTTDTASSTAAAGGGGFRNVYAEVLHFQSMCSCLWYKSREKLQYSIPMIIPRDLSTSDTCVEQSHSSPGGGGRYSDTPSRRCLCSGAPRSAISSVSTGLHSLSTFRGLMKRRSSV
hERG protect: hERG rescue from dofetilide block, primary screen, cell-based, CHO-hERG, FluxOR thallium flux, dofetilide IC70; actives 0.51% (n = 310,000); activation (rescue from dofetilide block), less the hit threshold, % at 10 µM; dofetilide IC70 present; Voltage-gated inwardly rectifying potassium channel KCNH2 (Homo sapiens), Q12809; AID 1511, 2009;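 active = activation above the mean of controls blocked by dofetilide plus 5 SD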;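 also: thallium influx through hERG after potassium depolarization seen as dye fluorescence rise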
KCNQ1 block val: KCNQ1 potassium channel inhibitors, confirmation, cell-based, Tl flux, duplicate; shares compounds with KCNQ1 block; KCNQ1 cell line, FluxOR thallium flux fluorescence; inhibition, % at 10 µM; actives 93% (n = 1,600); AID 588353, 2011;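 active = primary screen active, with duplicate mean exceeding buffer control mean plus 3 SD of buffer wells, cut at about 28% in these data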;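 also: 0% = buffer control ratio and 100% = XE991 inhibitor control ratio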
CHO Tl flux: thallium flux effects in parental CHO cells, counter-screen for KCNQ1 inhibitor project, cell-based, Tl flux | shares compounds with KCNQ1 block | parental CHO-K1, FluxOR thallium flux fluorescence ratio; active compounds read low; zero means no signal rise above baseline | fluorescence ratio (Tl flux) at 10 µM | actives 21% (n = 1,600) | AID 588366, 2011;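 active = mean of duplicate thallium-flux fluorescence ratios in parental host cells more than 5 SD below the buffer control mean, cut at about 0.38 in these data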;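 also: ratio is peak minus minimum fluorescence divided by baseline fluorescence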
KCNQ1 ephys val: KCNQ1 channel inhibitors, confirmation, orthogonal assay, cell-based, automated electrophysiology; shares compounds with KCNQ1 block; KCNQ1-CHO cells, automated patch clamp current; calls only at 10 µM; actives 20% (n = 490); AID 624120, 2012;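 active = KCNQ1 current drop exceeding 3 SD of negative control wells, seen in both duplicate runs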;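 also: steady state current during a 2 s step from -80 to +40 mV; negative values mean current inhibition and positive values mean potentiation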
KCNQ2 spec: KCNQ2 channel inhibition, selectivity assay for KCNQ1 inhibitor project, cell-based. shares compounds with KCNQ1 block. inhibition, % at 10 µM. KCNQ2 cells, FluxOR thallium flux fluorescence. actives 71% (n = 1,600);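 active = mean percent inhibition of the KCNQ2 thallium signal more than 5 SD above the buffer-only control wells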;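 also: KCNQ2 expressed in CHO cells; 0% = buffer control wells and 100% = XE-991 inhibitor control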
KCNQ1-KCNE1 inh: KCNQ1/KCNE1 channel inhibition, selectivity assay for KCNQ1 inhibitor project, CHO-K1 cells, thallium flux, FluxOR; shares compounds with KCNQ1 block; FluxOR thallium flux fluorescence; inhibition, % at 10 µM; actives 77% (n = 1,600); AID 652147, 2013;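 active = mean percent inhibition of duplicate wells above the buffer-only control mean plus 3 SD of those controls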;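 also: 0% = buffer only wells and 100% = XE-991 inhibitor control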
An asterisk follows results filed as active. Compounds with a hit are over-represented: about 3.7% of the library has one in this group of screens.

`O=C(COc1ccccc1)Nc1cccc(-c2nc3ccccc3[nH]2)c1` gave KCNQ1 act inactive, Kir21 inh -1.9, KCNQ1 block 6*, KCNK9 inh inactive, KCNK3 inh inactive, hERG protect -15, KCNQ1 block val 52*, CHO Tl flux 0.47, KCNQ2 spec 78%* and KCNQ1-KCNE1 inh 80%*.
`CC(C)NC(=O)C1CCCN(c2nnc(-n3cccc3)s2)C1` (stereo not drawn) gave KCNQ1 act inactive, Kir21 inh 0.26, KCNQ1 block inactive, KCNK9 inh inactive, KCNK3 inh inactive and hERG protect -6.
`O=C(CN1C2=NCCN2c2ccccc21)C12CC3CC(CC(C3)C1)C2` gave KCNQ1 act inactive, Kir21 inh 0.59, KCNQ1 block 11*, KCNK9 inh inactive, KCNK3 inh inactive, hERG protect -9, KCNQ1 block val 70*, CHO Tl flux 0.43, KCNQ2 spec 74%* and KCNQ1-KCNE1 inh 40%*.
Screening COC(=O)c1[nH]c2cc(C)ccc2c1NC(=O)CN1CCCc2ccccc21 returned KCNQ1 act inactive, Kir21 inh -1.4, KCNQ1 block 8*, KCNK9 inh inactive, KCNK3 inh inactive, hERG protect -12, KCNQ1 block val 72*, CHO Tl flux 0.44, KCNQ2 spec 93%* and KCNQ1-KCNE1 inh 82%*.
Screening CC(CCc1ccccc1)NC(=O)c1ccc(NC(=O)c2ccccc2)cc1 (stereo not drawn) returned KCNQ1 act inactive, Kir21 inh 1.3, KCNQ1 block 7*, KCNK9 inh inactive, KCNK3 inh inactive, hERG protect -8, KCNQ1 block val 67*, CHO Tl flux 0.52, KCNQ2 spec inactive and KCNQ1-KCNE1 inh 66%*.
`CC(C)CCOc1ccc(C(=O)NNC(=O)CNC(=O)c2ccccc2F)cc1` gave KCNK3 inh inactive.
For Cc1nc(Sc2ccccc2)c(C#N)cc1-c1ccccc1 the results were KCNQ1 act inactive, Kir21 inh -0.82, KCNQ1 block 6*, KCNK9 inh inactive, KCNK3 inh inactive, hERG protect -17, KCNQ1 block val 95*, CHO Tl flux 0.42, KCNQ1 ephys val active, KCNQ2 spec 105%* and KCNQ1-KCNE1 inh 136%*.
For CCOc1ccc(NC(=S)Nc2ccc(OC(F)(F)F)cc2)cc1 the results were KCNQ1 act inactive, Kir21 inh 0.42, KCNQ1 block 7*, KCNK9 inh inactive, KCNK3 inh inactive, hERG protect -3, KCNQ1 block val 0, CHO Tl flux 0.55, KCNQ2 spec inactive and KCNQ1-KCNE1 inh inactive.

Screening data (PubChem)
